This note sets out measurements from ChEMBL document CHEMBL4513216, “Probing the Open Global Health Chemical Diversity Library for Multistage-Active Starting Points for Next-Generation Antimalarials” (ACS Infect Dis, 2020).

The data set is described as follows: Toxicity liver stage against HepG2, at 10uM. Type of data set: cell-based. Set-up: test concentration 10 uM, cell line HepG2-A16-CD81EGFP. The settings on record: human, HepG2-A16-CD81EGFP cells; read-out: INHIBITION
In a few lines:
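Uninfected HepG2-A16-CD81EGFP cells, 3 × 10^3 per well, 1536-well, plated on prespotted compound at 10 μM final, parasite-free screening media added to match infected plates; puromycin 10 μM positive, DMSO 0.5% negative; run in parallel with 48 h PbLuc assay at 37 °C, 5% CO2; viability by CellTiter-Glo luminescence, normalized to controls.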
With `COCCOc1ccc(-c2noc([C@@H]3CCCN3)n2)cn1`, the cytotoxicity at 10 µM is -4.34%.

In the case of `CCCN1C(=O)CC(N2CCN(c3ccc(F)cc3)CC2)C1=O` (stereo unspecified), the cytotoxicity at 10 µM was -3.03%.

In the case of `CC(Nc1nccc(CCC(F)(F)F)n1)c1nc(-c2ccncc2)no1` (stereo unspecified), the cytotoxicity at 10 µM worked out at 4.74%.

With `COc1ccc(Cl)cc1CN(C)C(=O)CN1C(=O)CCC1C` (stereo unspecified), the cytotoxicity at 10 µM stood at 0.277%.

As for `COc1ccc(CCC(=O)Nc2ccncc2C)cc1`, the cytotoxicity at 10 µM was 16.1%.

As to `COCC1CN(Cc2sccc2C)Cc2nnn(CC3CC3)c21` (stereo unspecified), the cytotoxicity at 10 µM turned out to be 4.35%.

With `NCc1cnn(-c2ccccc2C(=O)NCc2ccccn2)c1`, the cytotoxicity at 10 µM was -19.9%.

`CC1=N[C@@]2(CC[C@@H]3CN(CC(C)C)C[C@@H]32)C(=O)N1CC(C)C`: the cytotoxicity at 10 µM is -79.6%.

On to `Cc1nc2cc(C(=O)N3C[C@@H](C(=O)O)[C@H](c4ccncc4)C3)ccc2[nH]1`, for which the cytotoxicity at 10 µM came out at 0.682%.

As for `NC(=O)C1CCN(C(=O)c2cc(Br)ccc2-n2cnnn2)CC1`, the cytotoxicity at 10 µM amounted to 13.1%.

As for `Cc1csc(C(C)(C)NCc2ncc(-c3ccc(F)cc3)o2)n1`, the cytotoxicity at 10 µM is 8.27%.

As to `COc1cc2c(cc1OC)CN(C(=O)NC(C)c1nncn1C)CC2` (stereo unspecified), the cytotoxicity at 10 µM is -4.54%.

Turning to `CC(C)N(C)[C@@H]1CCN(C(=O)c2ccc[nH]2)[C@H]1Cc1cnn(C)c1`, the cytotoxicity at 10 µM is -72%.

Consider `Cc1ccc(C(=O)N(CC2CCCO2)c2ccncc2)o1` (stereo unspecified), for which the cytotoxicity at 10 µM was -3.08%.

As to `CCN(CC)CCNc1nc(C(C)C)nc2c(C)nn(CC)c12`, the cytotoxicity at 10 µM turned out to be 8.99%.

With `CN(C)CCCNC(=O)c1ccnc(OCc2ccccc2)c1`, the cytotoxicity at 10 µM is -11.5%.

Regarding `Cc1ccccc1CS(=O)(=O)Cc1nc(C2CC2)no1`, the cytotoxicity at 10 µM amounted to 4.49%.

For the compound `O=C(CN1CCOC(Cn2cccn2)C1)NCCc1cccs1` (stereo unspecified), the cytotoxicity at 10 µM was -11.3%.

Consider `O=C(Nc1ccc(F)cc1)N1C[C@@H]2C[C@H](C(=O)N3CCCC3)[C@H](C1)O2`, for which the cytotoxicity at 10 µM stood at 7.06%.

Take `CCc1nccc(CN2CCC(CNC(=O)c3occc3C)C2)n1` (stereo unspecified): the cytotoxicity at 10 µM worked out at 6.95%.

As for `CC(=O)N1Cc2nccn2CC(CNC(=O)c2cccnc2)C1` (stereo unspecified), the cytotoxicity at 10 µM is -146%.

Consider `Cc1nc(N2CCCC2)ncc1-c1cc(O)nc(N2CCCC2)n1`, for which the cytotoxicity at 10 µM amounted to 6.79%.

In the case of `N[C@H]1CN(C(=O)CCc2ccccn2)C[C@@H]1c1ccccc1`, the cytotoxicity at 10 µM is -0.23%.

Take `Cc1nnc(NCCc2nc3ccc(F)cc3n2C)c(C#N)c1C`: the cytotoxicity at 10 µM was -0.744%.

Take `Cc1c[nH]c(C2CCCN2C(=O)CCc2c(C)n[nH]c2C)n1` (stereo unspecified): the cytotoxicity at 10 µM is -1.4%.

`COCc1cc(CC2(NC3CCN(C)CC3)COC2)no1`: the cytotoxicity at 10 µM is -4.12%.

`CCN(C(=O)C(C)C)C(c1cccnc1)c1ccc2c(c1)CCO2` (stereo unspecified): the cytotoxicity at 10 µM was 2.14%.

On to `CCOCC1CC2(CCN(C(=O)c3cscn3)CC2)CO1` (stereo unspecified), for which the cytotoxicity at 10 µM was 2.42%.

Regarding `COc1ccccc1CCNC(=O)CNC1CCc2nc(C)nn2C1` (stereo unspecified), the cytotoxicity at 10 µM is -12.3%.

For the compound `CS(=O)(=O)Cc1ccc(CNC(=O)N2CCC(C(N)=O)C2)cc1` (stereo unspecified), the cytotoxicity at 10 µM was -6.43%.

In the case of `C[C@@H]1CN(C(=O)c2ccc(C#N)nc2)C[C@@]1(O)C1CC1`, the cytotoxicity at 10 µM was -28.8%.

For the compound `NC(=O)C1CCN(Cn2nc(-c3ccccc3)oc2=O)CC1`, the cytotoxicity at 10 µM is -16.8%.

Take `O=C(NC(C1CC1)C1CC1)c1cccc[n+]1[O-]`: the cytotoxicity at 10 µM was 10.8%.

Consider `Cn1ncc2c1C(COCC1CC1)CN(Cc1ccoc1)C2` (stereo unspecified), for which the cytotoxicity at 10 µM was -1.21%.

As for `COCCCn1ccc(NC(=O)NCCc2cccnc2)n1`, the cytotoxicity at 10 µM was -0.996%.

`CC(=O)c1cc(CN2C[C@@H](NS(=O)(=O)N(C)C)[C@H](C(C)C)C2)cs1`: the cytotoxicity at 10 µM was -7.79%.

As for `CC(C)NC(=O)N1CCC2(CC1)Cc1ccccc1CNC2=O`, the cytotoxicity at 10 µM was found to be 1.33%.

`Cc1cccnc1NC(=O)NCc1ccc(N2CCNC(=O)C2)cc1`: the cytotoxicity at 10 µM was -8.85%.

Turning to `Cc1cnn(-c2ccc(S(=O)(=O)N(C)CC(F)F)cc2F)c1`, the cytotoxicity at 10 µM stood at 9.75%.

As to `CCn1cnc2c(c(Br)nn2C)c1=O`, the cytotoxicity at 10 µM came out at 4.37%.

As for `CC(C)Cc1nc(CCn2ccc(=O)[nH]c2=O)n(-c2ccccn2)n1`, the cytotoxicity at 10 µM was -5.41%.

On to `Cc1cccc(NC2CCN(C(=O)Nc3cc(F)ccc3F)CC2)n1`, for which the cytotoxicity at 10 µM is -10.7%.

As to `COCCN(Cc1ccc(C)o1)C(=O)Nc1nnc2ccccn12`, the cytotoxicity at 10 µM was -1.59%.

As for `CNS(=O)(=O)c1ccc(CN2CCCN(CC(C)C)CC2)cc1`, the cytotoxicity at 10 µM worked out at 4.03%.

For the compound `CC(C)n1cc(CN2CCCN(C(=O)C(C)n3cncn3)CC2)cn1` (stereo unspecified), the cytotoxicity at 10 µM was -16.2%.

As to `CC(c1cn2ccsc2n1)n1cc2[nH]cccc-2c1=O` (stereo unspecified), the cytotoxicity at 10 µM is -1.97%.

As to `CC(C)c1cc(NC(=O)CNC2CCc3ncnn3C2)on1` (stereo unspecified), the cytotoxicity at 10 µM was 4.44%.

Take `Cc1nc(Nc2cnccn2)cc(C2CCN(c3ncccn3)C2)n1` (stereo unspecified): the cytotoxicity at 10 µM is -19.5%.

Turning to `CCOc1ccnc(N2CCN(C(=O)c3ccncc3)CC2)n1`, the cytotoxicity at 10 µM was -4.6%.

As for `CC1(c2nccs2)CCN(C(=O)CCN2CCOCC2)CC1`, the cytotoxicity at 10 µM worked out at 2.97%.

In the case of `O=C(Cc1cnn(-c2ccccc2)n1)NC1CCOCC1`, the cytotoxicity at 10 µM is -9.72%.

In the case of `CCOC1CC2(CCN(CCO)CC2)c2ccc(C)cc21` (stereo unspecified), the cytotoxicity at 10 µM was 9.01%.

On to `Cn1ccc(NC(=O)CN2CCC(Oc3cnccn3)CC2)n1`, for which the cytotoxicity at 10 µM amounted to 4.3%.

As for `O=C(c1ccco1)N1C[C@@H]2[C@@H](C1)OCC(=O)N2Cc1cccnc1`, the cytotoxicity at 10 µM worked out at 3.04%.

Turning to `CN(CC(=O)NC(C)(C#N)C1CC1)Cc1nnc(C2CC2)n1C` (stereo unspecified), the cytotoxicity at 10 µM turned out to be 7.32%.

In the case of `O=C(N[C@@H]1CN(Cc2ccoc2)C[C@@H]2CCCO[C@@H]21)C1CCC1`, the cytotoxicity at 10 µM is -95.8%.

For `OCc1ccc(CN2CCC(n3cc(-c4ccsc4)nn3)CC2)o1`, the cytotoxicity at 10 µM stood at 6.77%.

For `CCCNC(=O)C(C)N1CCC(C(=O)Nc2cnn(CC)c2)CC1` (stereo unspecified), the cytotoxicity at 10 µM is -5.36%.

Take `Cc1csc(CNC(=O)NCc2ccc3c(c2)OCCO3)n1`: the cytotoxicity at 10 µM was -5.52%.

In the case of `CCc1noc(CN(C)C(=O)COc2cc(Cl)cc(Cl)c2)n1`, the cytotoxicity at 10 µM was -0.966%.

`Cc1cc2n(n1)CC(CNC1CCN(CCc3ccccc3)CC1)CN2` (stereo unspecified): the cytotoxicity at 10 µM was found to be 2.7%.

Turning to `CC(C)c1nnc2sc(CC3CN(C(C)C)CCO3)nn12` (stereo unspecified), the cytotoxicity at 10 µM is -13.8%.

On to `O=C(NCCCn1cncn1)N1CCCCCC1`, for which the cytotoxicity at 10 µM is -7.1%.

As for `CN(C)CCNC(=O)Nc1cccc(C[S+]([O-])Cc2ccccc2)c1` (stereo unspecified), the cytotoxicity at 10 µM is 6.59%.

Regarding `Cc1ccc2c(c1)[C@@H](CC(=O)N1CCOCC1)CCO2`, the cytotoxicity at 10 µM is 8.24%.

Consider `CNC(=O)[C@@H](C1CCCCC1)N1CCC[C@H]1C(=O)NC1CC1`, for which the cytotoxicity at 10 µM came out at 5.56%.

As for `CCN(CC)C(C(=O)NCc1ccc(N2CCCC2)nc1)C(C)C` (stereo unspecified), the cytotoxicity at 10 µM is -8.08%.

`Cc1[nH]ccc1C(=O)N1CCC(c2nnc(Cn3ccnc3)n2C)CC1`: the cytotoxicity at 10 µM was -9.61%.

With `O=C(Cn1ccc2ccccc21)Nc1cc(N2CCCC2)ncn1`, the cytotoxicity at 10 µM stood at 4.24%.

In the case of `Cc1ccsc1C(=O)N1CCc2ncnc(NC(C)C)c2CC1`, the cytotoxicity at 10 µM is -79.3%.

`CNc1cncc(C2CCCN2Cc2cccc(C)n2)n1` (stereo unspecified): the cytotoxicity at 10 µM was -8.3%.
